High-throughput results from PubChem BioAssay.
Only some compounds are listed: those with a hit (about 2.2% of all), similar ones and a draw of the others.
thrombin 1536 – blocks human thrombin protease activity; inhibition, % at 5 µM; P00734; alpha-thrombin, Boc-VPR-AMC fluorogenic substrate cleavage; 220,000 tested, 0.26% active;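 active = inhibition at or above 40%; inactive = inhibition below 40%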
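signal = AMC fluorescence, 355/460 nm | material = human alpha-thrombin enzyme | control set = enzyme without compound as high, wells lacking enzyme as low | times = reaction at room temperature | read-out basis = percent inhibition scaled between no-compound controls and no-enzyme blanks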
FXIa inh – inhibitors of human coagulation factor XIa. purified FXIa, Boc-Glu-Ala-Arg-AMC fluorogenic substrate. P03951. 220,000 tested, 0.14% active. AID 798. inhibition, % at 5 µM;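 active = inhibition of at least 40%; inactive = inhibition below 40%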;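 also: fluorescence of freed AMC excited at 355 nm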
KLK5 inh – blocks human kallikrein 5 protease activity | Q9Y337 | AID 873 | 210,000 tested, 0.59% active | inhibition, % at 5 µM | recombinant hK5, fluorogenic AMC substrate cleavage;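 active = inhibition of 40% or more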
FXIIa inh 1536 – blocks human coagulation factor XIIa protease activity. P00748. purified FXIIa, Boc-QGR-AMC fluorogenic substrate, 2 h. inhibition, % at 5 µM. 220,000 tested, 0.3% active; in the data active = inhibition above about 40%
Target sequence (P00748 20-372 limits assumed): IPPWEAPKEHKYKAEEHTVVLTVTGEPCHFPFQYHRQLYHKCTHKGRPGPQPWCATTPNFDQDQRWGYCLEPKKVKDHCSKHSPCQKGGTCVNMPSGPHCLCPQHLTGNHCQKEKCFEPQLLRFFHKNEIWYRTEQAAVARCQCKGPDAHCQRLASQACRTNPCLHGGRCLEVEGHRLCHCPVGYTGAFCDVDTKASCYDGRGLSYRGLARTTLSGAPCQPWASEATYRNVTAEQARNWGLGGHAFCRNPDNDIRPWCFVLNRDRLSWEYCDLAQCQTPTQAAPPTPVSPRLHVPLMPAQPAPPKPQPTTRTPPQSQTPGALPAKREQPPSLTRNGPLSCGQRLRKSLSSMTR
Target sequence (P00748 373-615 limits assumed): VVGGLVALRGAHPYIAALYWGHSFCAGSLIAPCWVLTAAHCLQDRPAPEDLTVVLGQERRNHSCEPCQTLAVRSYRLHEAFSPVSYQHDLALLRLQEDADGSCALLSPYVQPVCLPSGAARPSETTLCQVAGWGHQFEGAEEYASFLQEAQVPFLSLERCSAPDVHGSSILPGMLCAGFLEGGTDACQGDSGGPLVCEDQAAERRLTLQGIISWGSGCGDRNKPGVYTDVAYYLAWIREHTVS
Wee1 stabilizer – inhibitors of human Wee1 degradation; HeLa Luc-Wee1K328M stability, luciferase luminescence; 100% = proteasome inhibitor MG132 effect; reporter increase, % at 5 µM; 220,000 tested, 1.2% active; AID 1321;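 active = activation above the mean of all tested compounds plus 3 SD, set per screening run, cut at about 8.8% in these data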;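 also: cells exposed to compound for 20 h before luminescence read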
Of the large screens only hits and unclear results are named; the others gave an inactive call.

O=C(Nc1ccc(F)cc1)c1ccccc1F	none
CC(=O)Nc1cccc(C(=O)Nc2ccccc2N2CCOCC2)c1	Wee1 stabilizer 9.0
CCOC(=O)C1(Cc2cccc(F)c2)CCN(CC2CC2)CC1	none
CC(C)COc1ccc(C(=O)NC(CC(C)C)C(=O)O)cc1 (stereo not given)	none
Cc1cc(NC(=O)CSc2nnc(C3CC3)n2N)c([N+](=O)[O-])cc1C	none
CCn1cc(C2=NC(c3ccccc3)CO2)c2ccccc21 (stereo not given)	Wee1 stabilizer 39
CCOC(=O)c1cc(-c2ccc(C)cc2)n(CCC(=O)N2CCN(c3ccccn3)CC2)c1C	none
Cc1cccc(NC(=O)Nc2ccc3c(c2)N(C)C(=O)CS3)n1	KLK5 inh 58.5
CC1CCC2(CC1)NC(=S)N(C(C)(C)C)N2 (stereo not given)	KLK5 inh 42.1
NC1=NC(=O)/C(=C\C=C\c2ccccc2)S1	KLK5 inh 54.6
O=C(c1ccc(OC2CCN(Cc3ccccn3)CC2)cc1)N1CCCC(O)C1 (stereo not given)	none (no result: KLK5 inh)
Cc1ccc(NC(=O)CSc2nnc([C@H](C)NC(=O)OC(C)(C)C)o2)c(C)c1	FXIIa inh 1536 107
O=C(Nc1ccc(N2CCN(C(=O)c3ccco3)CC2)c(Cl)c1)c1cc2ccccc2o1	KLK5 inh 40
COc1cccc(CNS(=O)(=O)c2ccc3c(c2)CCN3C(=O)C2CC2)c1	Wee1 stabilizer 9.2 (no result: KLK5 inh)
CCOC(=O)N1CCC(NCc2c(C(=O)N(C)Cc3ccccc3)nc3ccccn23)CC1	none (no result: KLK5 inh)
O=C(NC1=NCCS1)c1ccc([N+](=O)[O-])cc1Cl	none
C=CCn1c(SCC(=O)Nc2cccnc2Cl)nnc1-c1ccc(Cl)cc1	FXIIa inh 1536 41
C=CCn1c(SCC(=O)N2CCc3ccccc3C2)nc2sc(C)cc2c1=O	none
Cc1ccc(NC(=O)C23CCC(C)(C(=O)[C@H]2Br)C3(C)C)cc1 (stereo not given in full)	Wee1 stabilizer 10
CCCNC(=O)c1ccc(CN2CCOCC2)cc1	none
O=C(COC(=O)CCN1C(=O)c2cccc([N+](=O)[O-])c2C1=O)NC1CCS(=O)(=O)C1 (stereo not given)	none
COc1ccc(Cn2nnnc2C(c2cc(OC)ccc2OC)N2CCC(C(N)=O)CC2)cc1 (stereo not given)	KLK5 inh 70.3
Cc1cc(Br)c(NC(=O)c2c(-c3c(Cl)cccc3Cl)noc2C)c(Br)c1	none
CC(=O)c1sc(NC(=O)COc2ccc(Cl)cc2Cl)nc1C	none
O=C(Nc1nc2ccc(SC(F)F)cc2s1)c1ccc(NS(=O)(=O)c2ccc(F)c(F)c2)cc1	none
Cc1cs/c(=N\N=C2CCCCC2)n1Cc1ccco1	none
Cc1oc2c(O)c(O)ccc2c(=O)c1-c1cnn(-c2ccccc2)c1	none
CCSc1nc2c(c(=O)[nH]1)C(C(C)C)C(C#N)=C(N)O2 (stereo not given)	Wee1 stabilizer 9.1
C/C(=N\O)c1sc(-c2ccccc2)nc1C	none
O=S(=O)(N1CCCCC1)N1CCN(c2ccccc2F)CC1	FXIIa inh 1536 48
Cc1cc(=O)[nH]c(-c2ccccc2OC(F)(F)F)n1	none
CC1CC(C)CN(CC(C)(C)NS(=O)(=O)c2ccc(Cl)cc2)C1 (stereo not given)	none
CCOC(=O)c1sc(/N=C/c2ccc(O)cc2O)cc1C	none
CSc1nc2n(n1)C(C)C1=C(CCCC1=O)N2 (stereo not given)	Wee1 stabilizer 9.2
Cc1ccc(Cl)cc1NC(=S)NN	none
Cc1ccccc1NC(=O)c1ccc(NC(=O)C2CC(=O)OC23CCCCC3)cc1 (stereo not given)	thrombin 1536 64.1
O=C(/C=C/Nc1ccc(F)cc1)c1ccc(Br)cc1	Wee1 stabilizer 9.4 (no result: KLK5 inh)
CC1CCCCN1S(=O)(=O)c1coc(C(N)=O)c1 (stereo not given)	KLK5 inh 42
O=C1NCCN1C(=O)c1cccc(Cl)c1	Wee1 stabilizer 11.9
Cc1ccc2nc(CSc3nnc(-c4ccncc4)n3C)cc(=O)n2c1	none
Cn1ccnc1SCC(=O)Nc1cc(S(=O)(=O)N2CCOCC2)ccc1Cl	none
CS(=O)(=O)Nc1cccc(C(=O)CC2(O)C(=O)Nc3ccc(Br)cc32)c1 (stereo not given)	thrombin 1536 60, KLK5 inh 73
CCN(CC)CCCN1C(=O)CSC1c1ccc([N+](=O)[O-])cc1 (stereo not given)	none
CCCNC(=O)c1c(N)n(-c2ccc3c(c2)OCO3)c2nc3ccccc3nc12	none
C=CCn1c(Cc2cccs2)nnc1SCC(=O)NCc1ccco1	FXIa inh 48
CCN(C(=O)COC(=O)c1cn(-c2ccccc2)nc1-c1ccccc1)C1CCS(=O)(=O)C1 (stereo not given)	none
O=C(N/C=C/n1cnc2cc(C(F)(F)F)ccc21)c1ccccc1	none
CCn1c(SCC(=O)Nc2cc(C)on2)nnc1-c1ccccc1	none
Cc1nn(-c2ccccc2)c(Cl)c1/C=N/NC(=O)c1cccnc1	none
CCn1c(SCC(=O)c2ccccc2)nnc1-c1cnccn1	KLK5 inh 43
COc1ccc(NC(=O)c2ccco2)cc1NC(=O)c1cc2ccccc2o1	KLK5 inh 54
O=C(CS(=O)(=O)c1ccc2ccccc2c1)Nc1ccccc1Cl	KLK5 inh 57.9
O=C(CSc1nc(-c2ccccc2)cs1)Nc1nccs1	none
COc1cccc(C(=O)Nc2cc(C(=O)NCCc3ccccc3)ccc2Cl)c1	none
Cc1cccc(NC(=S)NC(=O)c2ccc(Br)o2)c1C	none
CCN(CC)S(=O)(=O)c1ccc(Cl)c(C(=O)Oc2cccc(-c3cnc4ccccc4n3)c2)c1	KLK5 inh 56
CNc1ncc(C(=O)c2ccc(Cl)cc2)s1	Wee1 stabilizer 9.6
Cc1ccc(C)c(NC(=O)C(c2ccccc2)N2CCOCC2)c1 (stereo not given)	none (no result: KLK5 inh)
CCC(=O)Nc1cccc(C(=O)OCc2cccc([N+](=O)[O-])c2)c1	thrombin 1536 40.8, KLK5 inh 68.2
Cc1ccc(S(=O)(=O)ON2C(=O)c3ccccc3C2=O)c(C)c1	thrombin 1536 62, FXIa inh 57, FXIIa inh 1536 47
CSc1nnc(-c2cccc(NC(=O)c3ccccc3)c2)n1C	Wee1 stabilizer 9.4
Cc1cc2cc(CN(Cc3ccc4c(c3)OCO4)C(=O)c3ccco3)c(=O)[nH]c2cc1C	KLK5 inh 54.5
Cc1cc2c(NC(=O)Nc3ccccc3)cccc2nn1	KLK5 inh 56.7
CCOC(=O)C1(Cc2cccc(F)c2)CCN(CC(O)CO)CC1 (stereo not given)	Wee1 stabilizer 10
O=C(NCc1ccccn1)c1cn(-c2ccccc2)nc1-c1ccc(Cl)cc1	thrombin 1536 58.0
COc1cc(NC(C(=O)Nc2cccc(C(C)=O)c2)c2ccccc2)cc(OC)c1OC (stereo not given)	none
CCn1ncc(C2=NOC(C(=O)NCc3ccc(OC)cc3)C2)c1C (stereo not given)	none
Cc1ccc(S(=O)(=O)n2[nH]c(=O)c(CCO)c2C)cc1	Wee1 stabilizer 9.0 (no result: KLK5 inh)
O=C(NCCCN1CCOCC1)c1cc2ccccc2oc1=O	none
O=C(O)CCCC(=O)N1CC(=O)Nc2ccccc21	Wee1 stabilizer 9.1
CN1/C(=C\C=Nc2cc(S(=O)(=O)N3CCOCC3)ccc2N2CCOCC2)C(C)(C)c2ccccc21	none
CCn1c(SCC(=O)NCc2cccs2)nnc1-c1cccs1	none
Cc1cc(O)c(C(C)C)cc1NC(=O)c1cccc(Cl)c1	Wee1 stabilizer 9.5
CCOC(=O)C1=C(O)C(=O)N(c2ccc(S(N)(=O)=O)cc2)C1c1ccc(Br)cc1 (stereo not given)	none
C[C@H](c1ccccc1)n1nnc(COCc2ccccc2)c1C#CCOCc1ccccc1	none (no result: Wee1 stabilizer)
